Bioassay records deposited in PubChem BioAssay by several laboratories.
Rows were chosen to be rich in hits. Some 2.1% of all compounds tested hit in one or more screens of this group.
UCH37 inh – inhibitors of human deubiquitinating enzyme UCH37; AID 588478; inhibition, % (concentration not given with the values); actives 0.33% (n = 330,000); purified proteasome/UCH37, Ub-AMC cleavage fluorescence; Q9Y5K5;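 active = mean inhibition over replicate wells above about 20%, limit read from the data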;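 note: 0% = compound-free wells with enzyme and 100% = wells lacking proteasome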
Target sequence (Q9Y5K5 whole entry, looked up): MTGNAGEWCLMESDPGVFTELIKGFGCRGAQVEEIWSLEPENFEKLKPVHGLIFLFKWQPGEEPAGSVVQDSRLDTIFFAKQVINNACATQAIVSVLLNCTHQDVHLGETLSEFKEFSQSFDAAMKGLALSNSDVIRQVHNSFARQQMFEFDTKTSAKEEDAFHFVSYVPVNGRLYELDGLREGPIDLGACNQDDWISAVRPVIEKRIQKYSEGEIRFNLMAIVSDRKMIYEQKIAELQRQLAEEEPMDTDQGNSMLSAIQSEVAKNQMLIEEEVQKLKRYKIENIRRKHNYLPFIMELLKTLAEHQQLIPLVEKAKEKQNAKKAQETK
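Signal – fluorescence, ex 355 nm, em 460 nm · System – Proteasome-bound UCH37 · Input – 0.15 nM proteasome as dispensed · Timing – 30 min preincubation with enzyme, 25 min cleavage at room temperature · Read-out basis – percent inhibition of cleavage signal versus uninhibited and no-proteasome wells · Medium – Tris-HCl pH 7.4 with ATP-MgCl2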
cardiac RTF act – increases calcium sensitivity of human cardiac regulated thin filaments; P19429+P45379; IANBD-labeled TnC RTF fluorescence at EC20 calcium; 0% EC20 calcium, 100% full calcium; activation, % at 7.2 µM; actives 0.24% (n = 340,000); AID 493008;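 active = activation above the mean over all tested compounds plus 3 SD, cut at about 30% in these data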;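 note: rise in fluorescence read as greater calcium sensitivity of cardiac thin filaments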
ARNT TACC3 PPI – disrupts binding between human ARNT and TACC3 | inhibition, % at 9.99 µM | AlphaScreen His-ARNT PAS-B/GST-TACC3 binding, luminescence; TACC3 fragment carries E629A point mutation | actives 0.66% (n = 390,000) | Q9Y6A5;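 active = mean inhibition of replicates at least 50% and at least half of replicates each reaching 50%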;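 note: 0% = complete ARNT plus TACC3 wells and 100% = ARNT alone without TACC3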
SUMO Mot1 rescue – SUMOylation pathway inhibition by Mot1-301 growth rescue; S. cerevisiae Mot1-301 growth rescue, ATP luminescence, 38.5C; percent above DMSO median, 100 means doubled; growth rescue, % at 18.8 µM; actives 1% (n = 320,000); AID 2716;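 active = every valid replicate shows activation above 250% relative to neutral control wells; inactive = the rest, any valid replicate at or below 250%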;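 note: OY570 slx delta 5 strain wells were the positive control but not used for scaling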
Efflux pump mplx – antifungal efflux pump inhibition, Nile Red retention; S. cerevisiae Candida pump triplex; inhibition, % at 10 µM; actives 0.44% (n = 330,000);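 active = plate passing quality check with inhibition over a set limit, or well fluorescence over plate mean plus 4 SD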;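 note: Nile Red retained in pooled yeast measured as flow cytometry median fluorescence; 0% = buffer negative control and 100% = Enniatin B positive control; higher means more Nile Red kept so more efflux inhibition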
RTF Ca sens inh – cardiac RTF calcium desensitization. P19429+P45379. IANBD-labeled cardiac RTF, Ca2+ fluorescence. inhibition, % at 7.15 µM. actives 0.12% (n = 340,000);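 active = inhibition above the mean inhibition of all tested compounds plus 3 SD, cut at about 17% in these data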;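 note: assay run at fixed EC70 calcium of 1.6 mM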
Cmpd fluor yeast – counter-screen for efflux pump inhibitors: compound fluorescence. fluorescence ratio to DMSO, % at 10 µM. shares compounds with Efflux pump mplx. S. cerevisiae AD/pABC3, flow cytometry. actives 4% (n = 1,700);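 active = fluorescence ratio to DMSO above its plate's cutoff, the plate mean ratio plus 5 SD, cut at about 210% in these data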;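 note: unstained yeast with no Nile Red so the signal is compound autofluorescence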
CaMdr1 efflux inh – blocks the Candida albicans Mdr1 efflux pump in yeast; shares compounds with Efflux pump mplx; S. cerevisiae AD/CaMDR1, Nile Red efflux, flow cytometry; inhibition, % at 10 µM; actives 1% (n = 1,700); AID 588518; in the data active = inhibition above about 26%;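 note: 0% = DMSO vehicle and 100% = reference inhibitor; higher means more Nile Red retained so more efflux inhibition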
Cdr2 pump inh – Candida Cdr2 efflux pump inhibition; shares compounds with Efflux pump mplx; S. cerevisiae AD/CaCDR2, Nile Red retention, flow cytometry; Nile Red retention ratio vs DMSO, % at 10 µM; actives 4% (n = 1,700); in the data active = Nile Red retention ratio vs DMSO above about 190%;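 note: higher ratio means more blocking of Cdr2 efflux of the dye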
Cdr1 pump inh – Candida Cdr1 efflux pump inhibition; shares compounds with Efflux pump mplx; S. cerevisiae AD/CaCDR1, Nile Red efflux, flow cytometry; inhibition, % at 10 µM; actives 1% (n = 1,700); AID 588522;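 active = inhibition above the screen-wide mean plus twice its standard deviation, cut at about 32% in these data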
Starred values were filed as active, the others as inactive; . = no result given; + = active, no number.

SMILES	UCH37 inh	cardiac RTF act	ARNT TACC3 PPI	SUMO Mot1 rescue	Efflux pump mplx	RTF Ca sens inh	Cmpd fluor yeast	CaMdr1 efflux inh	Cdr2 pump inh	Cdr1 pump inh
Cc1nn(Cc2ccccc2)c(Cl)c1C=NNC(=O)CNc1cccc(C(F)(F)F)c1	3.2	.	.	.	.	.	.	.	.	.
Cc1cc(C)nc(NN=CC2=C(N3CCOCC3)/C(=C\c3ccc(Cl)cc3)CC2)n1	-9.2	.	.	.	.	.	.	.	.	.
CCOc1ccc(CN2CCN(Cc3cccn3-c3cccnc3)CC2CCO)cc1 (centres undefined)	-0.2	7.5	0.5	6.4	-0.1	-22.6	.	.	.	.
Cc1cc(Cl)c(OCCCn2ccnc2)c(Br)c1	3.4	-1.4	-23.4	-8.0	15.7*	-13.8	93.7	-0.1	95.1	0.0
Cc1ccc(NC(=S)NN(C)c2nc(C)cnc2C)cc1	-0.7	0.9	4.3	19.7	9.6*	7.1	88.9	-0.2	107.8	0.2
O=c1cc(COc2ccc(Cl)c(Cl)c2)nc2sccn12	-3.9	-0.6	-0.6	-12.8	0.9*	-6.3	123.6	0.0	114.4	0.0
O=C(COC(=O)CC1CCCC1)Nc1ccccc1[N+](=O)[O-]	5.1	-0.7	-7.1	61.3	0.9*	-6.8	88.5	-0.3	99.7	-0.1
O=C1C(Cc2cccc([N+](=O)[O-])c2)SC(=Nc2ccccc2)N1c1ccccc1 (centres undefined)	0.2	8.4	3.7	142.4	13.5*	-20.8	119.6	0.6	110.2	0.0
O=C(/C=C/c1ccccc1[N+](=O)[O-])NCCc1ccc(F)cc1	-1.5	-0.5	.	0.7	0.4*	-1.4	87.6	0.0	183.9	0.0
COc1ccc(SC[C@H](Cc2ccccc2)N2CC[C@@H](NC(=O)OCc3ccccc3)CCC2=O)cc1	-0.8	-2.4	-1.8	8.8	0.1	-16.3	.	.	.	.
COc1ccccc1NC(=O)CNc1ccc(F)c(Cl)c1	3.7	5.7	2.4	-10.4	13.9*	-24.3	113.2	0.1	114.4	0.0
O=[N+]([O-])c1cc(Cl)cc(C=NNC(=S)Nc2ccc(S(=O)(=O)N3CCOCC3)cc2)c1O	12.6	.	.	.	.	.	.	.	.	.
Nc1ccn(CC(=O)NCc2ccccn2)c(=O)n1	4.9	0.5	-7.8	-9.2	-0.1	-8.3	.	.	.	.
CC(C)c1ccccc1-n1c(SCc2cc(=O)oc3ccc4ccccc4c23)nnc1-c1cccnc1	-76.8	-3.0	2.3	3.7	15.2*	-6.7	103.1	-0.2	98.5	0.0
COc1ccc2cc(C#N)c(N3CCN(Cc4nnnn4CCC(C)C)CC3)nc2c1	-18.4	-0.4	.	429.5	0.7*	2.3	118.0	0.0	116.2	0.2
Cc1cccc(Cn2cc(/C=C/[N+](=O)[O-])c3ccccc32)c1	-0.3	5.8	-2.9	26.5	-0.1	2.1	.	.	.	.
Clc1ccc(Cn2cc(C=Nn3cnnc3)c3ccccc32)c(Cl)c1	2.0	.	.	.	.	.	.	.	.	.
O=S(=O)(NC1CCCC1)c1ccc(S(=O)(=O)N2CCN(c3ccccc3)CC2)cc1	4.0	-0.4	0.2	8.5	2.0*	-5.5	101.4	-0.5	87.3	-0.1
COc1ccccc1CC(=O)NC(=O)c1ccccc1O	-18.6	-3.8	-6.2	87.6	3.0*	0.4	104.5	-0.3	104.2	0.0
FC(F)(F)c1cnc(C(c2ccccc2)c2ncn[nH]2)c(Cl)c1 (centres undefined)	-0.3	3.9	0.2	-6.1	0.1	3.6	.	.	.	.
Cc1ccsc1C=NNC(=O)c1cc(C(C)(C)C)[nH]n1	11.3	.	.	.	.	.	.	.	.	.
COc1ccccc1N(CC(=O)NN=Cc1ccccc1C(=O)O)S(C)(=O)=O	5.6	.	.	.	.	.	.	.	.	.
CCOc1cc(/C=C2\SC(=S)N(C(C(=O)O)c3ccccc3)C2=O)ccc1O (centres undefined)	11.5	8.9	11.7	3.2	0.5	-16.9	.	.	.	.
O=C(NNC(=S)NC(=O)c1cccnc1)c1ccc(Cl)cc1	8.0	-2.7	-9.9	-4.5	0.1	-5.6	.	.	.	.
O=[N+]([O-])c1ccc(NCc2ccccc2)nc1	10.5	0.0	0.9	10.2	37.8*	-13.6	83.3	0.2	99.6	-0.4
SMILES	UCH37 inh	cardiac RTF act	ARNT TACC3 PPI	SUMO Mot1 rescue	Efflux pump mplx	RTF Ca sens inh	Cmpd fluor yeast	CaMdr1 efflux inh	Cdr2 pump inh	Cdr1 pump inh
CCC(=O)/C=C1/Sc2ccc(OC)cc2N1CC	15.0	-7.0	2.8	8.7	-0.1	-1.7	.	.	.	.
COc1ccc(C=NN2C(=N)SCC2=O)cc1	7.9	.	.	.	.	.	.	.	.	.
O=C(NN=Cc1cn(-c2cccs2)nc1-c1ccccc1)c1ccc(O)cc1	-4.4	.	.	.	.	.	.	.	.	.
COc1ccc(N/C=C2\CCOC2=O)cc1	9.8	2.4	15.7	166.7	-0.1	0.9	.	.	.	.
Cn1ccc(NC(=O)c2ccc(Cl)cc2Cl)n1	0.2	-0.9	.	4.8	-0.1	3.3	.	.	.	.
Cc1ccc(C(C)NC(=O)c2c(-c3ccccc3)noc2C)cc1C (centres undefined)	4.1	-3.2	-1.6	-4.5	5.7*	-2.5	74.8	0.0	91.1	-0.5
NC1=NC[C@H](Cc2ccc(O)cc2)N1CCCCC1CCCCC1	3.9	7.4	7.4	-28.0	1.3	1.4	97.8	-0.1	+	0.0
Cc1nc(S(=O)(=O)Cc2ccc(Cl)cc2)nc2c1CCC2	0.9	-1.5	-5.5	332.6	1.9*	-6.2	104.7	0.0	99.6	0.0
COc1ccc(/C(N)=N/OC(=O)Cc2cccs2)cc1OC	2.3	-1.9	-9.4	-12.5	6.7*	-7.2	98.6	-0.2	86.7	-0.2
COc1ccccc1C(=O)NN=C/C(C)=C/c1ccccc1	7.7	.	.	.	.	.	.	.	.	.
O=c1c2ccccc2nnn1Cc1ccccn1	-2.0	-5.4	-0.8	-4.5	8.2*	-2.5	99.8	-0.4	97.7	-0.1
COc1ccc(OC)c2c1C(=O)C(Cl)=C(Cl)C2=O	.	0.0	-1.8	50.2	1.5*	-13.2	122.8	1.1	245.8*	0.6
CCOc1ccc(N2C(=O)CC(N(C)Cc3ccccc3)C2=O)cc1 (centres undefined)	2.1	1.4	0.2	70.6	15.2*	5.3	103.0	-0.2	99.7	-0.1
OC(COCc1cccs1)CN1CCN(c2cccc(C(F)(F)F)c2)CC1 (centres undefined)	3.0	5.6	-2.4	31.6	6.8*	0.1	105.6	0.0	112.4	0.0
O=C(C[n+]1cc(-c2ccc(Cl)c(Cl)c2)n2c1CCC2)N1c2ccccc2Sc2ccccc21	15.7	12.0	30.1	-13.4	4.3*	-3.9	105.0	-0.1	107.8	-0.3
Cc1ccc(-c2c[n+](Cc3ccc(Cl)c(Cl)c3)c3n2CCC3)cc1	4.7	3.5	20.6	-8.2	17.7*	3.1	79.0	0.1	86.9	-0.2
